1 compound from ChEMBL document CHEMBL5715950, “Characterization of molecular and cellular functions of the cyclin-dependent kinase CDK9 using a novel specific inhibitor” (Br J Pharmacol, 2014) can be followed below.

The target in experiment [1] is CDK6/cyclin D3 (Homo sapiens, UniProt Q00534). Description: Inhibition of CDK6/Cyclin D3 (unknown origin) using ULight MBP peptide as substrate in presence of ATP incubated for 1 hr by FRET based LANCE Ultra KinaSelect screen assay. The experiment is classed as protein-complex assay. A digest of the protocol:
(§1)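 Time-resolved FRET kinase assay with purified CDK-cyclin pairs. ULight MBP peptide substrate was 50 nM final. Buffer was 50 mM HEPES-KOH pH 7.5, 10 mM MgCl2, 1 mM EGTA and 2 mM DTT, with ATP at each kinase's KM (CDK2-cyclin A 3 μM). Reactions ran 1 h at room temperature, then 2 nM Eu-labelled anti-phospho antibody was added for detection. IC50 given as mean ± SD.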

Experiment [2] deals with CDK7/Cyclin H/MNAT1 (Homo sapiens, UniProt P50613). Description: Inhibition of CDK7/Cyclin H/MAT1 (unknown origin) using ULight MBP peptide as substrate in presence of ATP incubated for 1 hr by FRET based LANCE Ultra KinaSelect screen assay. Type of experiment: protein-complex assay.
Experiment [3] can be described thus: Transcription level in human HEK293T cells nuclear extract fused with Gal4-VP16 at 10 uM in presence of ATP by phosphorimaging analysis relative to control. The settings on record: HEK-293T.
The target in experiment [4] is Cyclin-dependent kinase 1/cyclin B1 (Homo sapiens, UniProt P06493). Kind of experiment: Inhibition of CDK1/Cyclin B1 (unknown origin) using ULight MBP peptide as substrate in presence of ATP incubated for 1 hr by FRET based LANCE Ultra KinaSelect screen assay. Type of experiment: protein-complex assay. A digest of the protocol:
as §1

The target of experiment [5] is Cyclin-dependent kinase 9 (Homo sapiens) (UniProt P50750). Kind of experiment: Inhibition of CDK9 in human HeLa cells assessed as downregulation of Serine 7 phosphorylation at 10 uM incubated for 60 mins by Western blotting analysis. The experiment is classed as cell-based.
The test system of experiment [6] is HCT 116 TP53(-/-). Description: Induction of apoptosis in human HCT116-p53-null cells at 10 uM incubated for 24 hrs by Annexin V-FITC/PI staining based flow cytometric analysis. Type of experiment: functional, cell-based. A digest of the protocol: (§2)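 Cells grown at 37°C, 5% CO2 (A549, HeLa, MCF7 in DMEM high glucose; HCT116 in McCoy's 5A; THP1 and primary AML M4 apheresis blasts in RPMI1640), exposed to inhibitor or DMSO for 24 h. Apoptotic fraction by flow cytometry after annexin V-fluorescein/propidium iodide double staining. Means ± SD of three biological replicates; AML blasts from one patient, three technical replicates. Student's t-test versus DMSO/untreated.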

For experiment [7], the system named is HeLa. Kind of experiment: Induction of apoptosis in human HeLa cells at > 2 uM incubated for 24 hrs by Annexin V-FITC/PI staining based flow cytometric analysis. Type of experiment: functional, cell-based. A digest of the protocol:
as §2

The target of experiment [8] is Tyrosine-protein kinase ABL2 (Homo sapiens, UniProt P42684). Kind of experiment: Inhibition of ABL2 (unknown origin) assessed as residual activity at 10 uM incubated for 120 mins in presence of 33P-ATP by radiometric kinase assay relative to control.
The nature of experiment [9]: Selectivity ratio of IC50 for inhibition of CDK9/Cyclin T1 (unknown origin) to IC50 for inhibition of CDK2/Cyclin A (unknown origin).
Experiment [10] addresses Cyclin-dependent kinase 9 (Homo sapiens) (UniProt P50750). Kind of experiment: Inhibition of CDK9 in human HeLa cells assessed as upregulation of serine 2 phosphorylation at 10 uM incubated for 1 hr by chromatin immunoprecipitation assay. The experiment is classed as cell-based.
Experiment [11] has the same target. Kind of experiment: Inhibition of CDK9 in human A549 cells assessed as downregulation of GAPDH mRNA expression at 1 to 10 uM incubated for 90 mins by RT-qPCR analysis relative to control. The experiment is classed as cell-based. The conditions noted are these: dose 1-10 µM.
Experiment [12] is described as follows: Transcription level in human HeLa cells nuclear extract fused with Gal4-VP16 at 10 uM in presence of ATP by phosphorimaging analysis relative to control.
In experiment [13] the target is Cyclin-dependent kinase 9 (Homo sapiens) (UniProt P50750). Kind of experiment: Inhibition of CDK9 in human MCF7 cells assessed as upregulation of p53 phosphorylation at Ser392 at 10 uM incubated for 4 hrs by Western blotting analysis. The experiment is classed as cell-based.

pIC50: −log10 of the molar value. The source made the active and inactive calls. The calls are words filed in the database; no cut-off is given here.

Cyclin-dependent kinase 9 (Homo sapiens), sequence (P50750 whole entry): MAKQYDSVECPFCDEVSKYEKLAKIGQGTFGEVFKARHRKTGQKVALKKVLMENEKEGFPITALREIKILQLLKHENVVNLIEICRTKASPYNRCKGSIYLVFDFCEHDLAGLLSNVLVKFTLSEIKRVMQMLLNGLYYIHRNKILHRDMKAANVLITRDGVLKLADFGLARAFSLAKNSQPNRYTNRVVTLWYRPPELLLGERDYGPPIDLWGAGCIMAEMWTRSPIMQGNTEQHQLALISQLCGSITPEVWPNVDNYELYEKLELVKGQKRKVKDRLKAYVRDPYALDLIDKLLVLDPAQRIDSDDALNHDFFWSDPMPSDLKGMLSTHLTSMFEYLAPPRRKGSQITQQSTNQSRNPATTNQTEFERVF
CDK6/cyclin D3, sequence (P30281 whole entry): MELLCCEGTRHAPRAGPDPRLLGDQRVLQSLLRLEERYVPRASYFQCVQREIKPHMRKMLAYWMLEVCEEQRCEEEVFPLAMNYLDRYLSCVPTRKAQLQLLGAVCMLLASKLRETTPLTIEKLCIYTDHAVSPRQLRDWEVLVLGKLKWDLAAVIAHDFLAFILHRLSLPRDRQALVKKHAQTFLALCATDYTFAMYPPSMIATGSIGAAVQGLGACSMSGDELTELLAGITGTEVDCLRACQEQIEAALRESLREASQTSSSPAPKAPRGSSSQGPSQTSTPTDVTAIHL
CDK6/cyclin D3, sequence (Q00534 whole entry): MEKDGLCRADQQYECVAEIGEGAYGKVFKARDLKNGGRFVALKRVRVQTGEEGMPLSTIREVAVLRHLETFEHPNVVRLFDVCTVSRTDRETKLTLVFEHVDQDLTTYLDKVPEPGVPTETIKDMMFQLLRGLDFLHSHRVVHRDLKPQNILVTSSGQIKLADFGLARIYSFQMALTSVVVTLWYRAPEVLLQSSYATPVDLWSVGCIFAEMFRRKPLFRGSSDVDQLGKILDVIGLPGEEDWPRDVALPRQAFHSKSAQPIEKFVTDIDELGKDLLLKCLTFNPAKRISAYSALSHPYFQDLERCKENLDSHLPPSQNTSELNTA
Tyrosine-protein kinase ABL2, sequence (P42684 whole entry): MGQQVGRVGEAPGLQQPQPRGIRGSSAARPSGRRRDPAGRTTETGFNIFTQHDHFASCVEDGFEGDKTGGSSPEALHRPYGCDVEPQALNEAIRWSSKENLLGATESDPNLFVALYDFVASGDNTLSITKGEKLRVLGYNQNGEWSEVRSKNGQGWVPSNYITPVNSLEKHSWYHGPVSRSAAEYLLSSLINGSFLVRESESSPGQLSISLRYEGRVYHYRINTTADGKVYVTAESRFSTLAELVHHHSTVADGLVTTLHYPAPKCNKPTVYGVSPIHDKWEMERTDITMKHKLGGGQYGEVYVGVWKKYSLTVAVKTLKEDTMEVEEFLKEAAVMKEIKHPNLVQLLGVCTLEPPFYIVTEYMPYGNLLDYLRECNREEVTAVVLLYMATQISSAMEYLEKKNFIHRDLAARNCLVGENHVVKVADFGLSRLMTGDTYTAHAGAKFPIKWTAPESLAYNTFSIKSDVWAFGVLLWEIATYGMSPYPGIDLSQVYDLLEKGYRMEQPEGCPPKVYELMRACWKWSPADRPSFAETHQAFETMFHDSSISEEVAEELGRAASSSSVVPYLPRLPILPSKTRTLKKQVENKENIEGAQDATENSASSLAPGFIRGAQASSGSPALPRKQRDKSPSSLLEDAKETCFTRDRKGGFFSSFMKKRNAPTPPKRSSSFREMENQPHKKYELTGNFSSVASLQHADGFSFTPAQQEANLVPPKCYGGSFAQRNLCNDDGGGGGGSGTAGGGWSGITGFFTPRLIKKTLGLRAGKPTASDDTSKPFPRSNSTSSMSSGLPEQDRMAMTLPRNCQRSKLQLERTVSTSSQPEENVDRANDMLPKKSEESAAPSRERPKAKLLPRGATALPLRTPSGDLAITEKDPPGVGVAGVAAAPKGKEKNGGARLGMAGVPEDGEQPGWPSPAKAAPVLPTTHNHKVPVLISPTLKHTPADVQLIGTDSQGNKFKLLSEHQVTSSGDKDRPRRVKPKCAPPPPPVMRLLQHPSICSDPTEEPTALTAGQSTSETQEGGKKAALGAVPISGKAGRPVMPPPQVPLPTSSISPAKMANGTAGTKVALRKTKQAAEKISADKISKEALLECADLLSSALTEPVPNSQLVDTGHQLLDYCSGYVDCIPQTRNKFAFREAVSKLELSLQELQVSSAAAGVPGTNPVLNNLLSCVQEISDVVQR
Cyclin-dependent kinase 1/cyclin B1, sequence (P06493 whole entry): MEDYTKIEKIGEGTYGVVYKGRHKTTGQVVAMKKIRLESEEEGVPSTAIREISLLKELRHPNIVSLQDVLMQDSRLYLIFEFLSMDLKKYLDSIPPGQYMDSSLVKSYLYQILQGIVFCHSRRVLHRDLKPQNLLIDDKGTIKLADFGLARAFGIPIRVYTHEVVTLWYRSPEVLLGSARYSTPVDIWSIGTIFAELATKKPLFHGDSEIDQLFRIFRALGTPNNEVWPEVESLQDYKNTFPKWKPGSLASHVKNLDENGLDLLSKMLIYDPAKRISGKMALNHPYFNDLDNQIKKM
Cyclin-dependent kinase 1/cyclin B1, sequence (P14635 whole entry, further chain): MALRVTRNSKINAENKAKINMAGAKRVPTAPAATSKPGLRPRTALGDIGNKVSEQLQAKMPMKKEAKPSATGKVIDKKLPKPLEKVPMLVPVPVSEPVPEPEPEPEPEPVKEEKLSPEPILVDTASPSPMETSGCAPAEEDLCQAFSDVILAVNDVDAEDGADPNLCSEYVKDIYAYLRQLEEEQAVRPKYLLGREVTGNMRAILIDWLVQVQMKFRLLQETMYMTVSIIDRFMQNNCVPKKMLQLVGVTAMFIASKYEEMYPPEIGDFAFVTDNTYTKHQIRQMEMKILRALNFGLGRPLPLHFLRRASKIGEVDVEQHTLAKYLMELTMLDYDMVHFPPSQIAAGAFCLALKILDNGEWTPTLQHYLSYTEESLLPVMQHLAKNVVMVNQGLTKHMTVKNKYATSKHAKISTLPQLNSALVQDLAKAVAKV
CDK7/Cyclin H/MNAT1, sequence (P51946 whole entry, the tested form may be a part): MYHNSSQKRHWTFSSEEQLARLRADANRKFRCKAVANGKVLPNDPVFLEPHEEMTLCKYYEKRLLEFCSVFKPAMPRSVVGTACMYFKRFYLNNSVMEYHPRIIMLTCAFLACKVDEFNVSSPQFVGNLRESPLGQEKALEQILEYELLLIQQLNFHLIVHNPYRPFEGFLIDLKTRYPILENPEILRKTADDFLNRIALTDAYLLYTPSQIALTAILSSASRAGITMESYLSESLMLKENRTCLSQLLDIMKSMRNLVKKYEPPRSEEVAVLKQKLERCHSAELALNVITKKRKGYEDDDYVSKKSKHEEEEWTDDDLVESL
CDK7/Cyclin H/MNAT1, sequence (P50613 whole entry, the tested form may be a part): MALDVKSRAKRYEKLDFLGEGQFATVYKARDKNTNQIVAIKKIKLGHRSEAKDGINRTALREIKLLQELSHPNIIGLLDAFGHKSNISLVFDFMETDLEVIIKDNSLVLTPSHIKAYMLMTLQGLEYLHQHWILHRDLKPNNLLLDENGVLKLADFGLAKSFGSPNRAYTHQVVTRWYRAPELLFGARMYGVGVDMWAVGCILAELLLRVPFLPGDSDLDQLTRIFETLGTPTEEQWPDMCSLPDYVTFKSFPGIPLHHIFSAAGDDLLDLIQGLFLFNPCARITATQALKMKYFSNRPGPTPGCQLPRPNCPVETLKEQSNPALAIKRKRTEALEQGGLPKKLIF
CDK7/Cyclin H/MNAT1, sequence (P51948 whole entry, further chain, the tested form may be a part): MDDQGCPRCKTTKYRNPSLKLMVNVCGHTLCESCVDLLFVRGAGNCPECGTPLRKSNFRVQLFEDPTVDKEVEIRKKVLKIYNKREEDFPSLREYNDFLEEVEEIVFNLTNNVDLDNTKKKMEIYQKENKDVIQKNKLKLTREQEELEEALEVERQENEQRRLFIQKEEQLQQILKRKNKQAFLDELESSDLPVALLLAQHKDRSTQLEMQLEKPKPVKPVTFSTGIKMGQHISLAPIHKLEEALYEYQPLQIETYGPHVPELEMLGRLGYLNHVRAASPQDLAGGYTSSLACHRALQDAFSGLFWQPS

As to `COc1ccccc1-c1cc(Nc2cccc(NS(C)(=O)=O)c2)ncn1`, the pIC50 was below 5.00 in [1], below 5.00 in experiment [2] and 5.26 in [4]. The level, % of control at 10 µM in [3] and in experiment [12] was 20% throughout. Besides, the inhibition entry in experiment [5] was “inactive”. Further, the result in experiment [6] and in experiment [7] was Active. In addition, in [8], the Activity amounted to 27%. For the same compound, the Ratio IC50 in [9] was found to be 55. The inhibition entry in [10] and in experiment [13] was “Active” in each case. The inhibition in [11] was found to be 50%.
